ChEMBL document CHEMBL2424601, “Synthetic chondramide A analogues stabilize filamentous actin and block invasion by Toxoplasma gondii” (J Nat Prod, 2013)
Active and inactive are the calls of the source. The calls are words filed in the database; no cut-off is given here.

These molecules were tested on Toxoplasma gondii (assay: Antiparasitic activity against Toxoplasma gondii expressing beta-galactosidase infected in HFF assessed as parasite growth inhibition treated for 2 hrs followed by washout measured after 48 hrs after 72 hrs relative to continuous culture in presence of drug for 48 hrs). Settings: not given.
Type: functional
Method in brief: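 β-gal-expressing T. gondii preincubated 30 min with compound dilutions in complete DMEM (10% FBS, gentamicin, 0.2% DMSO), 500 parasites/well onto confluent HFF; compound washed out after 2 h versus continuous exposure; 72 h at 37 °C, 5% CO2. Lysis, chlorophenol red-β-D-galactopyranoside, A570 normalized to untreated; variable-slope log(inhibitor)-response fit; three experiments, n = 4.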
`C/C1=C\[C@H](C)C[C@H](C)OC(=O)C[C@H](c2ccc(O)cc2)NC(=O)[C@@H](Cc2c(Br)[nH]c3ccccc23)N(C)C(=O)[C@H](C)NC(=O)[C@@H](C)C1` [JASPAMIDE] was tested, and the “fold change (FC)” value was 1.5. `CO[C@@H]1C(=O)O[C@H](C)[C@H](C)/C=C(\C)C[C@H](C)C(=O)N[C@@H](C)C(=O)N(C)[C@H](Cc2c[nH]c3ccccc23)C(=O)N[C@H]1c1ccccc1` was tested, and the “fold change (FC)” value was 1.5.

What follows are molecules tested against Actin (Toxoplasma gondii) (UniProt P53476) (assay: Induction of Toxoplasma gondii N-terminally his-tagged recombinant actin polymerization at 2 uM after 1 hr using phalloidin staining by fluorescence microscopic analysis). Settings: not given.
Actin (Toxoplasma gondii), sequence (P53476 whole entry): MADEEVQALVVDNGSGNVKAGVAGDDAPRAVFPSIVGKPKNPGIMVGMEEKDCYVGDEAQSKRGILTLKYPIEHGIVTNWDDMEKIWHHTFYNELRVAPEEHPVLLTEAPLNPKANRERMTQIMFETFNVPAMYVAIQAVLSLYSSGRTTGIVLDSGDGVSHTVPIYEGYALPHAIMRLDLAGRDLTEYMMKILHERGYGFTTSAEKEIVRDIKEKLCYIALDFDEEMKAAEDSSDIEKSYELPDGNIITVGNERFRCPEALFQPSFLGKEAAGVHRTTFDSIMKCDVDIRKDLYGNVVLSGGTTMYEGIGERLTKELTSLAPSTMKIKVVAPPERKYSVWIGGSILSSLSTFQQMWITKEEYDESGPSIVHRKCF
Method in brief: (§1)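 His-tagged TgACTI from baculovirus, Ni-NTA purified, cleared at 100000g; 5 μM actin in F-buffer (50 mM KCl, 2 mM MgCl2, 1 mM ATP) with compound plus Alexa 488 phalloidin 1.2 U/μL, 1 h; filaments imaged by fluorescence microscopy (63× oil); lengths averaged over three filaments per point.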
In the case of `CO[C@@H]1C(=O)O[C@H](C)[C@H](C)/C=C(\C)C[C@H](C)C(=O)N[C@@H](C)C(=O)N(C)[C@H](Cc2c[nH]c3ccccc23)C(=O)N[C@H]1c1ccc(O)cc1`, the Activity is reported as “Active”. `CO[C@@H]1C(=O)O[C@H](C)[C@H](C)/C=C(\C)C[C@H](C)C(=O)N[C@@H](C)C(=O)N(C)[C@H](Cc2c[nH]c3ccccc23)C(=O)N[C@H]1c1ccccc1` was tested, and the Activity was “Active”.

Each molecule was assayed against Actin (Toxoplasma gondii) (UniProt P53476) (assay: Induction of Toxoplasma gondii N-terminally his-tagged recombinant actin polymerization at 0.25 uM after 1 hr using phalloidin staining by fluorescence microscopic analysis). Settings: not given.
Method in brief: as §1
With `CO[C@@H]1C(=O)O[C@H](C)[C@H](C)/C=C(\C)C[C@H](C)C(=O)N[C@@H](C)C(=O)N(C)[C@H](Cc2c[nH]c3ccccc23)C(=O)N[C@H]1c1ccc(O)cc1` the Activity was “Active”. With `CO[C@@H]1C(=O)O[C@H](C)[C@H](C)/C=C(\C)C[C@H](C)C(=O)N[C@@H](C)C(=O)N(C)[C@H](Cc2c[nH]c3ccccc23)C(=O)N[C@H]1c1ccccc1` the Activity was “Active”.

Each molecule was assayed against Actin (Toxoplasma gondii) (UniProt P53476) (assay: Induction of Toxoplasma gondii N-terminally his-tagged recombinant actin polymerization after 1 hr). Settings: not given.
Method in brief: as §1
`C/C1=C\[C@H](C)C[C@H](C)OC(=O)C[C@H](c2ccc(O)cc2)NC(=O)[C@@H](Cc2c(Br)[nH]c3ccccc23)N(C)C(=O)[C@H](C)NC(=O)[C@@H](C)C1` [JASPAMIDE] was tested, and the Activity was “Active”. `CO[C@@H]1C(=O)O[C@H](C)[C@H](C)/C=C(\C)C[C@H](C)C(=O)N[C@@H](C)C(=O)N(C)[C@H](Cc2c[nH]c3ccccc23)C(=O)N[C@H]1c1ccc(O)cc1` was tested, and the Activity was “Dose-dependent effect”. `CO[C@@H]1C(=O)O[C@H](C)[C@H](C)/C=C(\C)C[C@H](C)C(=O)N[C@@H](C)C(=O)N(C)[C@H](Cc2c[nH]c3ccccc23)C(=O)N[C@H]1c1ccccc1` was tested, and the Activity was “Dose-dependent effect”.

The molecules below were run on HFF (assay: Cytotoxicity against HFF after 72 hrs). Settings: human.
Type: cell-based
Method in brief: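 Confluent HFF monolayers given serial dilutions in complete DMEM with 0.2% DMSO for 72 h; viable cells by MTS colorimetric assay, normalized to untreated cells.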
With `CO[C@@H]1C(=O)O[C@H](C)[C@H](C)/C=C(\C)C[C@H](C)C(=O)N[C@@H](C)C(=O)N(C)[C@H](Cc2c(Cl)[nH]c3ccccc23)C(=O)N[C@H]1c1ccc(O)cc1` the Activity was “Toxic”. `C/C1=C\[C@H](C)C[C@H](C)OC(=O)C[C@H](c2ccc(O)cc2)NC(=O)[C@@H](Cc2c(Br)[nH]c3ccccc23)N(C)C(=O)[C@H](C)NC(=O)[C@@H](C)C1` [JASPAMIDE] was tested, and the Activity was “Toxic”. In the case of `CO[C@@H]1C(=O)O[C@H](C)[C@H](C)/C=C(\C)C[C@H](C)C(=O)N[C@@H](C)C(=O)N(C)[C@H](Cc2c[nH]c3ccccc23)C(=O)N[C@H]1c1ccc(O)cc1`, the Activity is reported as “Toxic”. In the case of `C/C1=C\[C@@H](C)[C@@H](C)OC(=O)C[C@H](c2ccc(O)cc2)NC(=O)[C@@H](Cc2c[nH]c3ccccc23)N(C)C(=O)[C@H](C)NC(=O)[C@@H](C)C1`, the Activity is reported as “Toxic”.

These molecules were tested on Toxoplasma gondii (assay: Antiparasitic activity against Toxoplasma gondii expressing beta-galactosidase infected in HFF assessed as parasite growth inhibition after 72 hrs). Settings: not given.
Type: functional, organism-based
Method in brief: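 β-gal-expressing parasites preincubated 30 min with compound dilutions in DMEM/10% FBS/gentamicin containing 0.2% DMSO, then inoculated at 500/well onto confluent HFF monolayers and cultured continuously; 72 h at 37 °C, 5% CO2. Lysed cells read with chlorophenol red-β-d-galactopyranoside at A570, normalized to untreated control; EC50 from variable-slope log(inhibitor)-response fit, three experiments (n = 4 replicates).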
`CO[C@@H]1C(=O)O[C@H](C)[C@H](C)/C=C(\C)C[C@H](C)C(=O)N[C@@H](C)C(=O)N(C)[C@H](Cc2c(Cl)[nH]c3ccccc23)C(=O)N[C@H]1c1ccc(O)cc1` was tested, and the EC50 was 0.22 µM. With `C/C1=C\[C@H](C)C[C@H](C)OC(=O)C[C@H](c2ccc(O)cc2)NC(=O)[C@@H](Cc2c(Br)[nH]c3ccccc23)N(C)C(=O)[C@H](C)NC(=O)[C@@H](C)C1` [JASPAMIDE] the EC50 was 0.34 µM. With `CO[C@@H]1C(=O)O[C@H](C)[C@H](C)/C=C(\C)C[C@H](C)C(=O)N[C@@H](C)C(=O)N(C)[C@H](Cc2c[nH]c3ccccc23)C(=O)N[C@H]1c1ccc(C(N)=O)cc1` the EC50 was ≥ 45 µM. With `CO[C@@H]1C(=O)O[C@H](C)[C@H](C)/C=C(\C)C[C@H](C)C(=O)N[C@@H](C)C(=O)N(C)[C@H](Cc2c[nH]c3ccccc23)C(=O)N[C@H]1c1ccc(CCO)cc1` the EC50 was 0.6 µM. Work on `CO[C@@H]1C(=O)O[C@H](C)[C@H](C)/C=C(\C)C[C@H](C)C(=O)N[C@@H](C)C(=O)N(C)[C@H](Cc2c[nH]c3ccccc23)C(=O)N[C@H]1c1ccc(C#N)cc1` yielded an EC50 of 0.38 µM. `CO[C@@H]1C(=O)O[C@H](C)[C@H](C)/C=C(\C)C[C@H](C)C(=O)N[C@@H](C)C(=O)N(C)[C@H](Cc2c[nH]c3ccccc23)C(=O)N[C@H]1c1ccc(O)cc1` was tested, and the EC50 was 0.56 µM. Molecule `CO[C@@H]1C(=O)O[C@H](C)[C@H](C)/C=C(\C)C[C@H](C)C(=O)N[C@@H](C)C(=O)N(C)[C@H](Cc2c[nH]c3ccccc23)C(=O)N[C@H]1c1ccc(C)cc1` has an EC50 of 0.53 µM. `CO[C@@H]1C(=O)O[C@H](C)[C@H](C)/C=C(\C)C[C@H](C)C(=O)N[C@@H](C)C(=O)N(C)[C@H](Cc2c[nH]c3ccccc23)C(=O)N[C@H]1c1ccc(CO)cc1` showed an EC50 of 0.74 µM. Molecule `COc1ccc([C@@H]2NC(=O)[C@@H](Cc3c[nH]c4ccccc34)N(C)C(=O)[C@H](C)NC(=O)[C@@H](C)C/C(C)=C/[C@@H](C)[C@@H](C)OC(=O)[C@H]2OC)cc1` has an EC50 of 0.69 µM. Work on `CO[C@@H]1C(=O)O[C@H](C)[C@H](C)/C=C(\C)C[C@H](C)C(=O)N[C@@H](C)C(=O)N(C)[C@H](Cc2c[nH]c3ccccc23)C(=O)N[C@H]1c1ccc(F)cc1` yielded an EC50 of 0.32 µM. Molecule `C/C1=C\[C@@H](C)[C@@H](C)OC(=O)C[C@H](c2ccc(O)cc2)NC(=O)[C@@H](Cc2c[nH]c3ccccc23)N(C)C(=O)[C@H](C)NC(=O)[C@@H](C)C1` has an EC50 of 0.48 µM. `CO[C@@H]1C(=O)O[C@H](C)[C@H](C)/C=C(\C)C[C@H](C)C(=O)N[C@@H](C)C(=O)N(C)[C@H](Cc2c[nH]c3ccccc23)C(=O)N[C@H]1c1ccccc1` showed an EC50 of 0.51 µM. `CO[C@@H]1C(=O)O[C@H](C)[C@H](C)/C=C(\C)C[C@H](C)C(=O)N[C@@H](C)C(=O)N(C)[C@H](Cc2c[nH]c3ccccc23)C(=O)N[C@H]1c1ccc(-c2ccccc2)cc1` gave an EC50 of 1.34 µM. `CO[C@@H]1C(=O)O[C@H](C)[C@H](C)/C=C(\C)C[C@H](C)C(=O)N[C@@H](C)C(=O)N(C)[C@H](Cc2c[nH]c3ccccc23)C(=O)N[C@H]1c1ccc([N+](=O)[O-])cc1` was tested, and the EC50 was 0.61 µM. With `CO[C@@H]1C(=O)O[C@H](C)[C@H](C)/C=C(\C)C[C@H](C)C(=O)N[C@@H](C)C(=O)N(C)[C@H](Cc2c[nH]c3ccccc23)C(=O)N[C@H]1c1ccc(N)cc1` the EC50 was 0.66 µM.
